In ChEMBL document CHEMBL2029329, “Synthesis and biological evaluation of 1,4-diaryl-2-azetidinones as specific anticancer agents: activation of adenosine monophosphate activated protein kinase and induction of apoptosis” (J Med Chem, 2012):
Each block holds one compound with its values, some of them ahead of it. Calls of active or inactive are those of the source. No cut-off for these calls is given here.

Assays:
[1] = tested on: HeLa; assay: Antiproliferative activity in human HeLa cells assessed as cell viability at 10 uM after 48 hrs by MTT assay; assay type: functional, cell-based
Outline: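 HeLa cells were kept in DMEM with 10% FBS at 37 °C, 5% CO2. They were seeded, left 24 h, then given 10 μM compound for 48 h. MTT was added for 2 h at 37 °C, formazan solubilized, absorbance read at 570 nm, and viability compared with control cells.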

[2] = Antiproliferative activity in human HuTu 80 cells assessed as cell viability after 72 hrs by MTT assay; assay type: functional, cell-based, HuTu80
Outline: (§1)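 Each line was grown in its own medium: DMEM for HuTu-80, EMEM/NEAA for MCF-7, EMEM/F12 for SKNBE, DMEM/F12 with 5% FBS for T84, Leibovitz's for the SW lines. Cells were seeded, left 24 h, then exposed to graded concentrations for 72 h. MTT was given 2 h, absorbance read at 570 nm. IC50 is 50% absorbance inhibition versus control, from dose-response curves; mean ± SD of ≥3 independent experiments, each in triplicate.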

[3] = tested on: SW48; assay: Antiproliferative activity in human SW48 cells assessed as cell viability after 72 hrs by MTT assay; assay type: functional, cell-based; outline: as §1
[4] = tested on: SW480; assay: Antiproliferative activity in human SW480 cells assessed as cell viability after 72 hrs by MTT assay; assay type: functional, cell-based; outline: as §1
[5] = tested on: SW-620; assay: Antiproliferative activity in human SW620 cells assessed as cell viability after 72 hrs by MTT assay; assay type: functional, cell-based; outline: as §1
[6] = tested on: T84; assay: Antiproliferative activity in human T84 cells assessed as cell viability after 72 hrs by MTT assay; assay type: functional, cell-based; outline: as §1
[7] = tested on: MCF7; assay: Antiproliferative activity in human MCF7 cells assessed as cell viability after 72 hrs by MTT assay; assay type: functional, cell-based; outline: as §1
[8] = Antiproliferative activity in human SK-N-BE cells assessed as cell viability after 72 hrs by MTT assay; assay type: functional, cell-based; outline: as §1
[9] = Antiproliferative activity in human FHs74 cells assessed as cell viability at 10 uM after 72 hrs by MTT assay; assay type: cell-based
Outline: (§2)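 Normal cells (CCD841CoN in EMEM/NEAA with 10% FBS; FHs74 in DMEM with 10% FBS, EGF 30 ng/mL, insulin 10 μg/mL) were seeded and grown for 24 h at 37 °C, 5% CO2, then given compound at 10 μM. Viability was read by MTT: 2 h at 37 °C, formazan solubilized, absorbance at 570 nm.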

[10] = Antiproliferative activity in human CCD-841-CoN cells assessed as cell viability at 10 uM after 72 hrs by MTT assay; assay type: cell-based; outline: as §2
[11] = target: Tubulin (Sus scrofa, UniProt P02554+P02550); assay: Inhibition of porcine brain tubulin polymerization after 30 mins by spectrophotometry
Outline: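 Porcine brain tubulin at 2.5 mg/mL was used in 80 mM PIPES pH 6.9, 1 mM MgCl2, 2 mM EGTA, 10% glycerol, with 1 mM GTP and graded compound (0.2% DMSO vehicle). Turbidity was followed at 340 nm, 37 °C.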

[12] = Cell cycle arrest in human HuTu 80 cells assessed as […] at sub-G1 phase at 30 nM after 72 hrs by propidium iodide-based flow cytometry (reference value: 4.3 %); assay type: functional; design: scale not given: the % may be the effect or the level left; conditions: HuTu80
[13] = Cell cycle arrest in human HuTu 80 cells assessed as accumulation at G2/M phase at 30 nM after 48 to 72 hrs by propidium iodide-based flow cytometry; assay type: functional; conditions: HuTu80
Outline: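 HuTu-80 cells were exposed to 30 nM compound for 48 and 72 h, with 0.1% DMSO as vehicle. Cells were trypsinized, washed in PBS, fixed in 75% ethanol at 4 °C and stained with propidium iodide. DNA content was measured by flow cytometry.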

[14] = Cell cycle arrest in human HuTu 80 cells assessed as […] at sub-G1 phase at 30 nM by propidium iodide-based flow cytometry; assay type: functional; conditions: HuTu80, TDE = time-dependent effect
[15] = target: T1, AMP-activated protein kinase, AMPK (Homo sapiens) (UniProt P54646+O43741+P54619+Q9UGJ0+Q9Y478+Q13131+Q9UGI9); assay: Induction of AMPK phosphorylation at Thr172 residue in human […] cells at 30 nM after 24 hrs by Western blot analysis; assay type: cell-based
Outline: (§3)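 HuTu-80 cells were exposed to 30 nM compound for 24 h, with 0.1% DMSO as vehicle. pT172-AMPK and pS792-Raptor were blotted from total RIPA extracts with vinculin for loading. pS15-p53 and total p53 were blotted from nuclear extracts with fibrillarin as nuclear control.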

[16] = target: T1, AMP-activated protein kinase, AMPK (Homo sapiens); assay: Induction of AMPK phosphorylation at Thr172 residue in human SW48 cells at 30 nM after 16 hrs by Western blot analysis; assay type: cell-based
Outline: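 SW48 cells were exposed to 30 nM compound for 16 h, with 0.1% DMSO as vehicle. Total RIPA lysates (with protease and phosphatase inhibitors) were blotted for pT172-AMPK and total AMPK.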

[17] = target: T1, AMP-activated protein kinase, AMPK (Homo sapiens); assay: Induction of AMPK-mediated p53 phosphorylation at ser15 residue in human […] cells at 30 nM after 24 hrs by Western blot analysis; assay type: cell-based; outline: as §3
[18] = target: T1, AMP-activated protein kinase, AMPK (Homo sapiens); assay: Induction of AMPK-mediated p53 pser15 accumulation in human […] cells at 30 nM after 24 hrs by Western blot analysis; assay type: cell-based; outline: as §3
[19] = target: T1, AMP-activated protein kinase, AMPK (Homo sapiens); assay: Induction of AMPK-mediated raptor phosphorylation at ser792 residue in human […] cells at 30 nM after 24 hrs by Western blot analysis; assay type: cell-based; outline: as §3
[20] = tested on: HuTu 18; assay: Effect on AKT phosphorylation at ser473 in human […] cells at 30 nM after 24 hrs by Western blot analysis; assay type: cell-based
Outline: (§4)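 HuTu-80 cells were exposed to 30 nM compound for 24 h, with 0.1% DMSO as vehicle. They were then mock treated or stimulated with 10 μg/mL insulin for 10 min. Total RIPA extracts were probed by Western blot for pS473-Akt and total Akt, with vinculin as loading control.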

[21] = tested on: HuTu 18; assay: Effect on AKT phosphorylation at ser473 in insulin-stimulated human […] cells at 30 nM after 24 hrs by Western blot analysis; assay type: cell-based; outline: as §4
[22] = tested on: HuTu80; assay: Induction of apoptosis in human HuTu 80 cells assessed as PARP cleavage at 30 nM after 24 hrs by Western blot analysis
[23] = tested on: HuTu80; assay: Induction of apoptosis in human HuTu 80 cells assessed as caspase-3 cleavage at 30 nM after 24 hrs by Western blot analysis
[24] = Cell cycle arrest in human HuTu 80 cells assessed as accumulation at sub-G1 phase at 30 nM after 48 hrs by propidium iodide-based flow cytometry (reference value: 3.3 %); conditions: HuTu80
[25] = Antiproliferative activity in human renal cancer cells; assay type: functional, cell-based; conditions: Cancer cell lines

SMILES: COc1ccc(N2C(=O)[C@@H](O)[C@H]2c2cc(OC)c(OC)c(OC)c2)cc1O (racemic)
Activity [1]: Active
IC50 ([2]; Homo sapiens, HuTu80, 72 h): 2550 nM

SMILES: COc1ccc([C@@H]2[C@H](O)C(=O)N2c2cc(OC)c(OC)c(OC)c2)cc1O (racemic)
Activity [1]: Active
IC50 ([2]; Homo sapiens, HuTu80, 72 h): 28.8 nM

IC50 ([3]; Homo sapiens, SW48, 72 h): 12.1 nM
IC50 ([4]; Homo sapiens, SW480, 72 h): 24.2 nM
IC50 ([5]; Homo sapiens, SW-620, 72 h): 6.6 nM
IC50 ([7]; Homo sapiens, MCF7, 72 h): 5.19 nM
IC50 [11]: 3600 nM
SMILES: COc1ccc([C@H]2[C@H](O)C(=O)N2c2cc(OC)cc(OC)c2)cc1 (racemic) [listing 1 of 2 here]
IC50 ([2]; hutu80): 9.05 nM
IC50 ([6]; Homo sapiens, T84, 72 h): 5.73 nM
IC50 ([8]; sk-n-be): 2.25 nM
Activity [9]: Non-toxic
Activity [10]: Non-toxic

IC50 ([3]; sw48): 11.1 nM
IC50 ([4]; sw480): 16.7 nM
IC50 ([5]; sw-620): 8.58 nM
IC50 ([7]; mcf7): 4.01 nM
IC50 [11]: 1300 nM
SMILES: COc1ccc([C@H]2[C@H](O)C(=O)N2c2cc(OC)cc(OC)c2)cc1 (stereo in doubt; (+))
IC50 ([2]; hutu80): 8.02 nM
IC50 ([6]; t84): 6.77 nM
IC50 ([8]; sk-n-be): 1.12 nM

Activity [15]: Active
Activity [16]: Active
Activity [17]: Active
Activity [18]: Active
Activity [19]: Active
SMILES: COc1ccc([C@H]2[C@H](O)C(=O)N2c2cc(OC)cc(OC)c2)cc1 (racemic) [listing 2 of 2 here]
Activity [1]: Active
Activity [12]: 35%
Activity [13]: Active
Activity [14]: tde
Activity [20]: inactive
Activity [21]: inactive
Activity [22]: Active
Activity [23]: Active
Activity [24]: 28.5%

SMILES: COc1ccc(N2C(=O)[C@@H](O)[C@@H]2c2cc(OC)c(OC)c(OC)c2)cc1O (racemic)
Activity [1]: Active
IC50 ([2]; Homo sapiens, HuTu80, 72 h): 406 nM

IC50 ([3]; Homo sapiens, SW48, 72 h): 15.2 nM
IC50 ([4]; Homo sapiens, SW480, 72 h): 22.1 nM
IC50 ([5]; sw-620): 13.6 nM
IC50 ([7]; Homo sapiens, MCF7, 72 h): 6.14 nM
IC50 [11]: 3800 nM
SMILES: COc1ccc([C@H]2[C@H](O)C(=O)N2c2cc(OC)c(OC)c(OC)c2)cc1O (racemic) [listing 1 of 2 here]
IC50 ([2]; hutu80): 13.4 nM
IC50 ([6]; t84): 45.4 nM
IC50 ([8]; sk-n-be): 4.2 nM

Activity [15]: Active
Activity [16]: Active
Activity [17]: Active
Activity [18]: Active
Activity [19]: Active
SMILES: COc1ccc([C@H]2[C@H](O)C(=O)N2c2cc(OC)c(OC)c(OC)c2)cc1O (racemic) [listing 2 of 2 here]
Activity [1]: Active
Activity [12]: 32.7%
Activity [13]: Active
Activity [14]: tde
Activity [20]: inactive
Activity [21]: inactive
Activity [22]: Active
Activity [23]: Active
Activity [24]: 22.9%

SMILES: COc1ccc([C@@H]2[C@H](O)C(=O)N2c2cc(OC)c(OC)c(OC)c2)cc1[N+](=O)[O-]
IC50 ([2]; Homo sapiens, HuTu80, 72 h): 529 nM
IC50 [25]: 29.2 nM

SMILES: COc1ccc([C@H]2[C@H](O)C(=O)N2c2cc(OC)c(OC)c(OC)c2)cc1O (stereo in doubt; (-))
IC50 ([2]; hutu80): 590 nM

SMILES: COc1ccc([C@@H]2[C@H](O)C(=O)N2c2cc(OC)cc(OC)c2)cc1 (racemic)
Activity [1]: Active
IC50 ([2]; Homo sapiens, HuTu80, 72 h): 125 nM

IC50 ([3]; sw48): 9.81 nM
IC50 ([4]; sw480): 12.5 nM
IC50 ([5]; sw-620): 3.37 nM
IC50 ([7]; mcf7): 4.47 nM
IC50 [11]: 1610 nM
SMILES: COc1ccc([C@H]2[C@H](O)C(=O)N2c2cc(OC)c(OC)c(OC)c2)cc1O (stereo in doubt; (+))
IC50 ([2]; hutu80): 3.05 nM
IC50 ([6]; t84): 20.3 nM
IC50 ([8]; sk-n-be): 1.32 nM
Activity [9]: Non-toxic
Activity [10]: Non-toxic

SMILES: COc1ccc([C@@H]2[C@H](O)C(=O)N2c2cc(OC)c(OC)c(OC)c2)cc1N
IC50 ([2]; Homo sapiens, HuTu80, 72 h): 101 nM

SMILES: COc1ccc([C@H]2[C@H](O)C(=O)N2c2cc(OC)cc(OC)c2)cc1 (stereo in doubt; (-))
IC50 ([2]; hutu80): 83.5 nM

SMILES: COc1ccc(/C=C\c2cc(OC)c(OC)c(OC)c2)cc1O [COMBRETASTATIN A4]
Activity [1]: Active
IC50 ([2]; Homo sapiens, HuTu80, 72 h): 1.37 nM
IC50 ([3]; Homo sapiens, SW48, 72 h): 3.32 nM
IC50 ([4]; Homo sapiens, SW480, 72 h): 3.63 nM
IC50 ([5]; Homo sapiens, SW-620, 72 h): 1.52 nM
IC50 ([6]; Homo sapiens, T84, 72 h): 23.4 nM
IC50 ([7]; Homo sapiens, MCF7, 72 h): 1.11 nM
IC50 ([8]; Homo sapiens, SK-N-BE, 72 h): 0.58 nM
Activity [12]: 34%
Activity [18]: Active
Activity [22]: Active
Activity [23]: Active
Activity [24]: 24.6%
